Reference: ChEMBL document CHEMBL2434854, “Synthesis and anticancer activity of some novel trifluoromethylquinolines carrying a biologically active benzenesulfonamide moiety” (Eur J Med Chem, 2013)

Assays:
Type in all cases: functional, cell-based
LoVo = experiment: Anticancer activity against human LoVo cells after 48 hrs by SRB assay
How it was run: (§1)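 Cells seeded 10^4 cells/well and allowed to attach for 24 h, then exposed to compounds dissolved in DMSO at 10, 25, 50 and 100 μM, triplicate wells per concentration, for 48 h at 37 °C in 5% CO2. Fixed, stained 30 min with 0.4% (wt/vol) SRB in 1% acetic acid, washed four times with 1% acetic acid, dye recovered in Tris-EDTA, absorbance read. IC50 taken from survival curves; doxorubicin reference.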

[1] = Anticancer activity against human […] cells after 48 hrs by SRB assay; how it was run: as §1
HepG2 = experiment: Anticancer activity against human HepG2 cells after 48 hrs by SRB assay; how it was run: as §1
HeLa = experiment: Anticancer activity against human HeLa cells after 48 hrs by SRB assay; how it was run: as §1
HT-1080 = experiment: Anticancer activity against human HT1080 cells after 48 hrs by SRB assay; conditions: HT-1080, 48 h; how it was run: as §1
MDA-MB-231 = experiment: Anticancer activity against human MDA-MB-231 cells after 48 hrs by SRB assay; how it was run: as §1
[2] = Homo sapiens, LoVo, 48 h, read-out: IC50
[3] = Homo sapiens, 48 h, read-out: IC50
[4] = Homo sapiens, HeLa, 48 h, read-out: IC50
[5] = Homo sapiens, MDA-MB-231, 48 h, read-out: IC50
[6] = Homo sapiens, HepG2, 48 h, read-out: IC50

Row | Compound | IC50 (LoVo; [2]) | IC50 (HepG2; hepg2) | IC50 (HeLa; [4]) | IC50 (HT-1080) | IC50 (MDA-MB-231; [5]) | IC50 (LoVo; lovo) | IC50 (HeLa; hela) | IC50 (MDA-MB-231; mda-mb-231) | IC50 (HepG2; [6]) | IC50 [1, 3] | IC50 [1]
1 | Cc1ccnc(NS(=O)(=O)c2ccc(Nc3ccnc4cc(C(F)(F)F)ccc34)cc2)n1 | – | Not Active | – | 32.5 µM | – | Not Active | Not Active | Not Active | – | 62.5 µM | –
2 | O=S(=O)(Nc1nccs1)c1ccc(Nc2ccnc3cc(C(F)(F)F)ccc23)cc1 | – | Not Active | 70.8 µM | 40.3 µM | 90.8 µM | Not Active | – | – | – | 66.1 µM | –
3 | COc1cc(NS(=O)(=O)c2ccc(Nc3ccnc4cc(C(F)(F)F)ccc34)cc2)nc(OC)n1 | 50.4 µM | – | 83.2 µM | 39.2 µM | – | – | – | Not Active | 83.8 µM | 37.9 µM | –
4 | Cc1cc(C)nc(NS(=O)(=O)c2ccc(N/C(S)=N\c3ccnc4cc(C(F)(F)F)ccc34)cc2)n1 | 40.2 µM | – | 33 µM | 29.5 µM | 52.9 µM | – | – | – | 72.2 µM | 43.4 µM | –
5 | Cc1cc(NS(=O)(=O)c2ccc(Nc3ccnc4cc(C(F)(F)F)ccc34)cc2)on1 | 33.6 µM | – | 97.6 µM | 33.5 µM | 74.8 µM | – | – | – | 33.5 µM | 74.8 µM | –
6 | O=S(=O)(Nc1ccccn1)c1ccc(Nc2ccnc3cc(C(F)(F)F)ccc23)cc1 | 20.2 µM | – | 44.8 µM | 41.8 µM | 18.4 µM | – | – | – | 46.1 µM | 30.4 µM | –
7 | NS(=O)(=O)c1ccc(N/C(S)=N\c2ccnc3cc(C(F)(F)F)ccc23)cc1 | 34.5 µM | – | 36.6 µM | 31 µM | 52.9 µM | – | – | – | 52.2 µM | 36.6 µM | –
8 | Nc1ccc(S(=O)(=O)Nc2ccnc3cc(C(F)(F)F)ccc23)cc1 | 53.6 µM | – | 46 µM | 29.6 µM | 30.9 µM | – | – | – | 93.1 µM | 29.2 µM | –
9 | COc1cccc2c1C(=O)c1c(O)c3c(c(O)c1C2=O)C[C@@](O)(C(=O)CO)C[C@@H]3O[C@H]1C[C@H](N)[C@H](O)[C@H](C)O1 [DOXORUBICIN] | 24.3 µM | – | 30.2 µM | 19.2 µM | 34 µM | – | – | – | 27.1 µM | 32.8 µM | –
10 | CC(=O)NS(=O)(=O)c1ccc(Nc2ccnc3cc(C(F)(F)F)ccc23)cc1 | 51.5 µM | – | – | 41.6 µM | 75.6 µM | – | Not Active | – | 46 µM | 64.2 µM | –
11 | Cc1noc(NS(=O)(=O)c2ccc(Nc3ccnc4cc(C(F)(F)F)ccc34)cc2)c1C | 36 µM | – | – | 31.9 µM | 39.3 µM | – | Not Active | – | 40.8 µM | 53.1 µM | –
12 | N=C(N)NS(=O)(=O)c1ccc(Nc2ccnc3cc(C(F)(F)F)ccc23)cc1 | 24.7 µM | Not Active | 41.3 µM | 49.8 µM | 28.8 µM | – | – | – | – | 55.2 µM | –
13 | Cc1cc(C)nc(NS(=O)(=O)c2ccc(Nc3ccnc4cc(C(F)(F)F)ccc34)cc2)n1 | 44.3 µM | Not Active | 32 µM | 32.8 µM | 36.2 µM | – | – | – | – | – | Not Active
14 | NS(=O)(=O)c1ccc(Nc2ccnc3cc(C(F)(F)F)ccc23)cc1 | 26.6 µM | – | 61.2 µM | 56.1 µM | 34.4 µM | – | – | – | 50.8 µM | 79 µM | –
15 | COc1cc(NS(=O)(=O)c2ccc(N/C(S)=N\c3ccnc4cc(C(F)(F)F)ccc34)cc2)nc(OC)n1 | 76.7 µM | – | 53.8 µM | 29.5 µM | 52.1 µM | – | – | – | 76.7 µM | 64.5 µM | –

The remaining compounds from weak to strong by IC50 (HT-1080), led by results:

Row | IC50 (LoVo; [2]) | IC50 (HepG2; hepg2) | IC50 (HeLa; [4]) | IC50 (HT-1080) | IC50 (MDA-MB-231; [5]) | IC50 (LoVo; lovo) | IC50 (HeLa; hela) | IC50 (MDA-MB-231; mda-mb-231) | IC50 (HepG2; [6]) | Compound | IC50 [1, 3] | IC50 [1]
16 | 34.7 µM | – | – | 29.1 µM | 45.2 µM | – | Not Active | – | 42.1 µM | O=S(=O)(Nc1ncccn1)c1ccc(N/C(S)=N\c2ccnc3cc(C(F)(F)F)ccc23)cc1 | 37.8 µM | –
17 | 31 µM | Not Active | 31 µM | 28.7 µM | 29.8 µM | – | – | – | – | Cc1ccnc(NS(=O)(=O)c2ccc(N/C(S)=N\c3ccnc4cc(C(F)(F)F)ccc34)cc2)n1 | 31 µM | –
18 | 30 µM | – | 37.6 µM | 28.3 µM | 58.6 µM | – | – | – | 28.4 µM | CC(=O)NS(=O)(=O)c1ccc(N/C(S)=N\c2ccnc3cc(C(F)(F)F)ccc23)cc1 | 37.6 µM | –
19 | 87.5 µM | – | 68.8 µM | 28 µM | 49.3 µM | – | – | – | 28 µM | O=S(=O)(Nc1ccccn1)c1ccc(N/C(S)=N\c2ccnc3cc(C(F)(F)F)ccc23)cc1 | 33.5 µM | –
20 | 67 µM | – | – | 27.7 µM | 27.9 µM | – | Not Active | – | 36.8 µM | Cc1noc(NS(=O)(=O)c2ccc(N/C(S)=N\c3ccnc4cc(C(F)(F)F)ccc34)cc2)c1C | 34 µM | –
21 | – | – | 60.2 µM | 27.3 µM | 80.3 µM | Not Active | – | – | 28.5 µM | Cc1cc(NS(=O)(=O)c2ccc(N/C(S)=N\c3ccnc4cc(C(F)(F)F)ccc34)cc2)on1 | 60.2 µM | –
22 | 67.1 µM | – | 95.2 µM | 27.3 µM | 24.4 µM | – | – | – | 28.2 µM | O=S(=O)(Nc1nccs1)c1ccc(N/C(S)=N\c2ccnc3cc(C(F)(F)F)ccc23)cc1 | 27.2 µM | –
23 | 27.4 µM | Not Active | 78.1 µM | 27.2 µM | 54.7 µM | – | – | – | – | O=S(=O)(Nc1ncccn1)c1ccc(Nc2ccnc3cc(C(F)(F)F)ccc23)cc1 | 34.2 µM | –
24 | 39.9 µM | – | – | 26 µM | 49.4 µM | – | Not Active | – | 66.1 µM | COc1ncnc(NS(=O)(=O)c2ccc(Nc3ccnc4cc(C(F)(F)F)ccc34)cc2)c1OC | 36.9 µM | –
25 | 56.8 µM | – | 34.1 µM | 25.8 µM | 52.8 µM | – | – | – | 82.6 µM | O=S(=O)(Nc1ccnn1-c1ccccc1)c1ccc(Nc2ccnc3cc(C(F)(F)F)ccc23)cc1 | 52.8 µM | –
26 | 30.2 µM | Not Active | 41 µM | 25.4 µM | 52.9 µM | – | – | – | – | O=C(Nc1ccccc1)Nc1ccc(S(=O)(=O)Nc2ccnc3cc(C(F)(F)F)ccc23)cc1 | 24.5 µM | –
27 | 23.9 µM | – | 23.9 µM | 24.3 µM | – | – | – | Not Active | 33.5 µM | N=C(N)NS(=O)(=O)c1ccc(N/C(S)=N\c2ccnc3cc(C(F)(F)F)ccc23)cc1 | 23.9 µM | –
28 | 28.4 µM | – | – | 22.8 µM | 83 µM | – | Not Active | – | 77.2 µM | COc1ncnc(NS(=O)(=O)c2ccc(N/C(S)=N\c3ccnc4cc(C(F)(F)F)ccc34)cc2)c1OC | 81.8 µM | –
29 | 19.7 µM | – | 35.3 µM | 17.9 µM | 18.4 µM | – | – | – | 27.6 µM | O=C(Nc1ccccc1)NS(=O)(=O)c1ccc(Nc2ccnc3cc(C(F)(F)F)ccc23)cc1 | 18.4 µM | –
